According to ChEMBL document CHEMBL4393722, “Development of the "hidden" multifunctional agents for Alzheimer's disease” (Eur J Med Chem, 2019):
Values belong to the molecule of their own block, whether it stands above or below them. Activity calls are given as the source filed them. No cut-off for these calls is given here.

How the values were obtained:
[1] = molecular target: Amyloid-beta precursor protein (Homo sapiens) (UniProt P05067); test: Inhibition of HFIP-pretreated amyloid beta (1 to 42) (unknown origin) self-aggregation at 20 uM after 72 hrs by uranyl acetate staining based transmission electron microscopy
Outline: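 Aβ1-42 was incubated alone or with compound for 72 h at 37 °C. Fibril formation was then examined by transmission electron microscopy, with curcumin as positive control.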

[2] = Metal chelating activity assessed as compound-Fe2+ complex formation at 25 uM incubated for 5 mins in presence of 25 uM FeSO4 by UV-visible spectrophotometry
[3] = Metal chelating activity assessed as compound-Zn2+ complex formation at 25 uM incubated for 5 mins in presence of 25 uM ZnCl2 by UV-visible spectrophotometry
[4] = molecular target: Amyloid-beta precursor protein (Homo sapiens) (UniProt P05067); test: Inhibition of HFIP-pretreated amyloid beta (1 to 42) (unknown origin) self-aggregation at 20 uM after 48 hrs by thioflavin-T fluorescence assay
[5] = Metal chelating activity assessed as compound-Cu2+ complex formation by measuring decrease in absorption with spectral shift to red end at 25 uM incubated for 5 mins in presence of 25 uM CuCl2 by UV-visible spectrophotometry
Danio rerio [6] = species: Danio rerio; test: Cognition enhancement in aluminium chloride-induced Alzheimer's disease zebra fish model assessed as Response efficiency at 5 uM treated from 3 dpf to 5 dpf relative to control; format: functional
Outline: (§1)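 Zebrafish larvae were exposed to 150 µM AlCl₃ from 3 to 5 dpf and co-treated with compound at 1, 5 or 25 µM over the same window, 30 fish per group. DRR and RE values were calculated from the average swimming speed of treated fish.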

[7] = MRT in Sprague-Dawley rat brain at 25 mg/kg, iv by HPLC analysis; format: ADME, organism-based
Outline: (§2)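 Male Sprague–Dawley rats were given a single intravenous dose of 25 mg/kg. Drug levels were followed by microdialysis of blood and brain, alongside plasma. AUC0–t, AUC0–∞, MRT and CLz were derived from the concentration–time curves, n=6, reported as mean ± SD.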

Danio rerio [8] = species: Danio rerio; test: Cognition enhancement in aluminium chloride-induced Alzheimer's disease zebra fish model assessed as Dyskinesia recovery rate at 25 uM treated from 3 dpf to 5 dpf relative to control; format: functional; outline: as §1
[9] = molecular target: Amyloid-beta precursor protein (Homo sapiens) (UniProt P05067); test: Inhibition of HFIP-pretreated amyloid beta (1 to 42) (unknown origin) self-aggregation at 20 uM after 24 hrs by thioflavin-T fluorescence assay relative to control
Danio rerio [10] = species: Danio rerio; test: Cognition enhancement in aluminium chloride-induced Alzheimer's disease zebra fish model assessed as Response efficiency at 1 uM treated from 3 dpf to 5 dpf relative to control; format: functional; outline: as §1
[11] = Stability of compound in human liver microsomes measured up to 60 mins by HPLC analysis; format: ADME, Microsome; details: 1 h
Outline: (§3)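 The compound was incubated separately in human plasma, human liver microsomes, simulated gastric fluid and simulated intestinal fluid. Remaining compound was quantified by HPLC at 5, 15, 30, 45 and 60 min.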

[12] = MRT in Sprague-Dawley rat blood dialysis at 25 mg/kg, iv by HPLC analysis; format: ADME, organism-based; details: blood dialysate; outline: as §2
A549 = test: Cytotoxicity against human A549 cells assessed as reduction in cell viability incubated for 24 hrs by MTT assay; format: cell-based; details: A549, 24 h
[13] = molecular target: Voltage-gated inwardly rectifying potassium channel KCNH2 (Homo sapiens, UniProt Q12809); test: Inhibition of human ERG expressed in CHO cells incubated for 1 min at -80 mV holding potential by manual patch clamp assay; format: cell-based
Mus musculus [14] = test: Cognition enhancement in aluminium trichloride-induced amnesia mouse model assessed as error times at 2 mg/kg administered via gastric gavage for 30 days by SMG-2 programmable water maze test (reference value: 20.7 +/- 4.8 secs); format: functional
[15] = AUC (0 to infinity) in Sprague-Dawley rat blood dialysis at 25 mg/kg, iv by HPLC analysis; format: ADME, organism-based; design: dose 25 mg/kg, route intravenous, time infinity; details: blood dialysate; outline: as §2
[16] = Stability of the compound in simulated intestinal fluid measured up to 60 mins by HPLC analysis; format: ADME; details: simulated gi fluid, 1 h; outline: as §3
[17] = Apparent clearance in Sprague-Dawley rat plasma at 25 mg/kg, iv by HPLC analysis; format: ADME, organism-based; details: read-out: CL(app); outline: as §2
N2a = test: Cytotoxicity against mouse Neuro2a cells assessed as reduction in cell viability incubated for 24 hrs by MTT assay; format: cell-based
Mus musculus [18] = test: Cognition enhancement in aluminium trichloride-induced amnesia mouse model assessed as total swimming time at 0.5 mg/kg administered via gastric gavage for 30 days by SMG-2 programmable water maze test (reference value: 115 +/- 19 secs); format: functional
[19] = AUC (0 to infinity) in Sprague-Dawley rat plasma at 25 mg/kg, iv by HPLC analysis; format: ADME, organism-based; design: dose 25 mg/kg, time infinity, route intravenous; outline: as §2
Danio rerio [20] = species: Danio rerio; test: Cognition enhancement in aluminium chloride-induced Alzheimer's disease zebra fish model assessed as Response efficiency at 25 uM treated from 3 dpf to 5 dpf relative to control; format: functional; outline: as §1
Mus musculus [21] = test: Cognition enhancement in scopolamine-induced amnesia mouse model assessed as total swimming distance at 25 mg/kg, iv administered once daily for 18 days measured after 50 mins at 5th day of training session by Morris water maze test (reference value: 785+/-351 cm); format: functional
[22] = MRT in Sprague-Dawley rat plasma at 25 mg/kg, iv by HPLC analysis; format: ADME, organism-based; outline: as §2
MCF7 = test: Cytotoxicity against human MCF7 cells assessed as reduction in cell viability incubated for 24 hrs by MTT assay; format: cell-based; details: MCF7, 24 h
[23] = Stability of the compound in simulated gastric fluid measured up to 60 mins by HPLC analysis; format: ADME; details: simulated gi fluid, 1 h; outline: as §3
Mus musculus [24] = test: Cognition enhancement in aluminium trichloride-induced amnesia mouse model assessed as error times at 0.5 mg/kg administered via gastric gavage for 30 days by SMG-2 programmable water maze test (reference value: 20.7 +/- 4.8 secs); format: functional
[25] = AUC (0 to t) in Sprague-Dawley rat brain at 25 mg/kg, iv by HPLC analysis; format: ADME, organism-based; outline: as §2
Danio rerio [26] = species: Danio rerio; test: Cognition enhancement in aluminium chloride-induced Alzheimer's disease zebra fish model assessed as Dyskinesia recovery rate at 5 uM treated from 3 dpf to 5 dpf relative to control; format: functional; outline: as §1
[27] = Stability of compound in human plasma measured up to 60 mins by HPLC analysis; format: ADME, cell-free; details: 1 h; outline: as §3
[28] = AUC (0 to infinity) in Sprague-Dawley rat brain at 25 mg/kg, iv by HPLC analysis; format: ADME, organism-based; design: dose 25 mg/kg, route intravenous, time infinity; outline: as §2
Mus musculus [29] = test: Cognition enhancement in aluminium trichloride-induced amnesia mouse model assessed as error times at 8 mg/kg administered via gastric gavage for 30 days by SMG-2 programmable water maze test (reference value: 20.7 +/- 4.8 secs); format: functional
[30] = Apparent clearance in Sprague-Dawley rat blood dialysis at 25 mg/kg, iv by HPLC analysis; format: ADME, organism-based; details: blood dialysate, read-out: CL(app); outline: as §2
Mus musculus [31] = test: Cognition enhancement in aluminium trichloride-induced amnesia mouse model assessed as total swimming time at 8 mg/kg administered via gastric gavage for 30 days by SMG-2 programmable water maze test (reference value: 115 +/- 19 secs); format: functional
Danio rerio [32] = species: Danio rerio; test: Cognition enhancement in aluminium chloride-induced Alzheimer's disease zebra fish model assessed as Dyskinesia recovery rate at 1 uM treated from 3 dpf to 5 dpf relative to control; format: functional; outline: as §1
[33] = AUC (0 to t) in Sprague-Dawley rat blood dialysis at 25 mg/kg, iv by HPLC analysis; format: ADME, organism-based; details: blood dialysate; outline: as §2
[34] = AUC (0 to t) in Sprague-Dawley rat plasma at 25 mg/kg, iv by HPLC analysis; format: ADME, organism-based; outline: as §2
[35] = molecular target: Amyloid-beta precursor protein (Homo sapiens) (UniProt P05067); test: Inhibition of HFIP-pretreated amyloid beta (1 to 42) (unknown origin) self- aggregation at 20 uM after 72 hrs by thioflavin-T fluorescence assay relative to control
Danio rerio [36] = species: Danio rerio; test: Cognition enhancement in aluminium chloride-induced Alzheimer's disease zebra fish model assessed as Dyskinesia recovery rate treated from 3 dpf to 5 dpf; format: functional, organism-based; outline: as §1
[37] = Ratio of drug level in Sprague-Dawley rat brain to plasma at 25 mg/kg, iv by HPLC analysis; format: ADME, organism-based; details: read-out: BPR
Outline: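 Male Sprague–Dawley rats received 25 mg/kg intravenously, with blood and brain sampled by microdialysis. The brain/plasma exposure ratio was calculated from AUC0–∞ measured in brain and plasma dialysates.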

Mus musculus [38] = test: Cognition enhancement in scopolamine-induced amnesia mouse model assessed as escape latency at 25 mg/kg, iv administered once daily for 18 days measured after 50 mins at 5th day of training session by Morris water maze test (reference value: 63.2+/-21.1 secs); format: functional
Mus musculus [39] = species: Mus musculus; test: Cognition enhancement in scopolamine-induced amnesia mouse model by Morris water maze test; format: functional, organism-based

Chain of Amyloid-beta precursor protein (Homo sapiens) (P05067 whole entry): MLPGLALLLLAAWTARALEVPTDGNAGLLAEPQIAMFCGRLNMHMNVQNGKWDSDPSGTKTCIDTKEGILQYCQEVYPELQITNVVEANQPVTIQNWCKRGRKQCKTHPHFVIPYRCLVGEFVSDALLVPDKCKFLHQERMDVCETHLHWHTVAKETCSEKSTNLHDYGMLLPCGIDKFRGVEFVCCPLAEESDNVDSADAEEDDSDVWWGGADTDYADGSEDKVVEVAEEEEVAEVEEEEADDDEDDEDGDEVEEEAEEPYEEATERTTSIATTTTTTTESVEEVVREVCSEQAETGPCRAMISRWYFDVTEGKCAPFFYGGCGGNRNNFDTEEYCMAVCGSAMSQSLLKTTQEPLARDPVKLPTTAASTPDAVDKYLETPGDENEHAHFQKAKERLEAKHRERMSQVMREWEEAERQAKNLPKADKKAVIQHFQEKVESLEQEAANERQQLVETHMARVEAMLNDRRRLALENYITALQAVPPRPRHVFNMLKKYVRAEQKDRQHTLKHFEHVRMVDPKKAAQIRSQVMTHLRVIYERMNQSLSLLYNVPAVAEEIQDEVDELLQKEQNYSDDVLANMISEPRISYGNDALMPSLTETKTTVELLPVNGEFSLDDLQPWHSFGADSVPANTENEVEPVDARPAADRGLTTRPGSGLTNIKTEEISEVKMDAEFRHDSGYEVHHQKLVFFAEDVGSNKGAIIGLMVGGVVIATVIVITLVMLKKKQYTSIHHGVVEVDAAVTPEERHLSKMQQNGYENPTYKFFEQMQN
Chain of Voltage-gated inwardly rectifying potassium channel KCNH2 (Q12809 whole entry): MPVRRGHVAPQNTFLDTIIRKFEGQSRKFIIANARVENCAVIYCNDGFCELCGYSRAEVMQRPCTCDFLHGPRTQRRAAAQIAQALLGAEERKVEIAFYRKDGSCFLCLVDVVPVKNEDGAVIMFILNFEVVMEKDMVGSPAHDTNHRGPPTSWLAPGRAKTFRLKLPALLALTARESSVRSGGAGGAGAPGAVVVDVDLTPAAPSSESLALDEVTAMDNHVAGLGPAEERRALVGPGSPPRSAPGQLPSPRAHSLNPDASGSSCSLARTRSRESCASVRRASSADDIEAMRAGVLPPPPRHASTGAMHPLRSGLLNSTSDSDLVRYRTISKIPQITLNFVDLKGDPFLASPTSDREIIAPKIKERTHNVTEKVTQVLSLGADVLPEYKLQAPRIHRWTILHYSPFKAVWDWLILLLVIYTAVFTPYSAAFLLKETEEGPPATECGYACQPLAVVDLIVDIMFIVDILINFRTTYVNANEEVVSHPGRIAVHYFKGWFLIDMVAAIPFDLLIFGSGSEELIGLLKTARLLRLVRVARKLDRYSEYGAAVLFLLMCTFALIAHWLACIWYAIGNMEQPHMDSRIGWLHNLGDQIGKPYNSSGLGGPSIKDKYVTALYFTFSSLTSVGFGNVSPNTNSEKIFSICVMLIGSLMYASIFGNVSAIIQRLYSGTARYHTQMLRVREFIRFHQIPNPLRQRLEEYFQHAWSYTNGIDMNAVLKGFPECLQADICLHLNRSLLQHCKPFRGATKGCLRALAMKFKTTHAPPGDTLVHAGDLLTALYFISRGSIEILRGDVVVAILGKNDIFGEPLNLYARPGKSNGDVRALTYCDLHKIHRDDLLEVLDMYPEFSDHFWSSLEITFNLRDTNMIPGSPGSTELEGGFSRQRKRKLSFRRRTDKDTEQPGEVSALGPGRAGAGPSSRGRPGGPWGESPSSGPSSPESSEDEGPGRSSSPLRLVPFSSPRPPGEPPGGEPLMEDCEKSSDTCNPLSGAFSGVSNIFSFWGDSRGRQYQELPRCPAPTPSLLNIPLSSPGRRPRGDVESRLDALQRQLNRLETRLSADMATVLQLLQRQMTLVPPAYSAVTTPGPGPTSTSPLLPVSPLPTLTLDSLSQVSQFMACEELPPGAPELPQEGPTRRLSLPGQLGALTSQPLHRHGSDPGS

inhibition [1]: Active
Activity [2]: Active
Activity [3]: Active
inhibition [4]: 44%
Activity [5]: Active
Structure (SMILES): CC(c1cc(O)c2ncccc2c1)N(C)C (centres undefined)

Structure (SMILES): CCN(C)C(=O)Oc1cc(C(C)N(C)C)cc2cccnc12 (centres undefined)
Activity (Danio rerio [6]): 161.4%
inhibition [1]: Active
MRT [7]: 0.947 h
Activity (Danio rerio [8]): 121%
inhibition [9]: 31.3%
Activity (Danio rerio [10]): 112.4%
Activity [2]: inactive
Stability [11]: Stable
MRT [12]: 1.16 h
IC50 (A549): > 20 µM
IC50 [13]: > 30 µM
Time (Mus musculus [14]): 18.1 s
AUC(0-inf) [15]: 2450 ng·h/mL
Stability [16]: Stable
clearance [17]: 62 mL/min/kg
IC50 (N2a): > 20 µM
Time (Mus musculus [18]): 73 s
AUC(0-inf) [19]: 7460 ng·h/mL
Activity (Danio rerio [20]): 70.2%
Activity (Mus musculus [21]): 520 cm
inhibition [4]: 55.9%
MRT [22]: 1.53 h
IC50 (MCF7): > 20 µM
Stability [23]: Stable
Activity [5]: inactive
Time (Mus musculus [24]): 15.1 s
AUC(0-t) [25]: 1260 ng·h/mL
Activity (Danio rerio [26]): 99.3%
Stability [27]: Stable
AUC(0-inf) [28]: 1270 ng·h/mL
Time (Mus musculus [29]): 16.8 s
clearance [30]: 190 mL/min/kg
Time (Mus musculus [31]): 79 s
Activity (Danio rerio [32]): 70.8%
AUC(0-t) [33]: 2430 ng·h/mL
AUC(0-t) [34]: 7410 ng·h/mL
inhibition [35]: 66.1%
Activity (Danio rerio [36]): Dose-dependent effect
Kp [37]: 0.524
Time (Mus musculus [38]): 43.8 s

Activity [2]: Active
Activity [3]: Active
Activity [5]: Active
Structure (SMILES): Oc1c(I)cc(Cl)c2cccnc12
Activity (Mus musculus [39]): inactive
